Assay results: the EternaBench riboswitch data

Test system: MS2 coat protein
Assay: apparent Kd, MS2 coat protein; higher = weaker binding; RNA-MaP array; FMN 200 µM where present
Procedure, shortened: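 Green signal was scaled to red-channel RNA signal and control-cluster median Fmax, and the apparent Kd was taken as the median of filtered per-cluster binding-curve fits. The binding series used SNAP-549-labelled MS2 coat protein from 0.7 or 1.5 nM, doubling to 3 µM, on designs transcribed by stalled E. coli RNA polymerase on Illumina sequencing-chip clusters. Each series ran without and then with constant ligand in 100 mM Tris-HCl pH 7.5, 80 mM KCl, 4 mM MgCl2, BSA, DTT, yeast tRNA and Tween-20.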

[1] = designed as: OFF switch for flavin mononucleotide, no ligand
[2] = ligand present: flavin mononucleotide, designed as: OFF switch for flavin mononucleotide
[3] = designed as: ON switch for flavin mononucleotide, no ligand
[4] = ligand present: flavin mononucleotide, designed as: ON switch for flavin mononucleotide

| Sequence | apparent Kd [1] [nM] | apparent Kd [2] [nM] | apparent Kd [3] [nM] | apparent Kd [4] [nM] |
| --- | --- | --- | --- | --- |
| CGAUGUUAUGCAGGAUAUCUCCCUUGAAUGCGGAGAGAAGGGCAUAGGGAGACAUACGCCUUAUUACAUGAGGAUCACCCAUGU | 8.42 | 7.86 |  |  |
| CGAUUAUUGAUCCAUUUUUACAACAUGAGGAUCACCCAUGUGCAGGAUAUCGUGGUGAUUAACUACGAGAAGGGCAAAUUCACG | 123 | 220 |  |  |
| CGAUUUGUAGGAUAUGUAUGAGUAAUCCCUUUUUAUGAAGAACAUGAGGAUCACCCAUGUAGAAGGGCAUUGUA | 19.6 | 17.6 |  |  |
| CGCAAUAUACAGAAGGAGUUAUUUAGAGGAUUACUAGGAUAUGUUCACAUGAGGAUCACCCAUGUCAUAUGGAGUUUUAUUGCG | 9.43 | 8.27 |  |  |
| CGCACUAAACAUGAGGAUCACCCAUGUAACUAAGAGCUAGUCAGAAGGCAUAAUUAGUGAAUUAAUGAGGAUAUGAAUAGUGCG |  |  | 157 | 62.2 |
| CGCACUAUACAUGAGGAUCACCCAUGUUAACAUGAGCUAUUCAGAAGGCAUAAUUAGAGAAUAAAUGAGGAUAUGAUUAGUGCG |  |  | 34.7 | 18.8 |
| CGCAUACUAGGAUAUACAUGAGGAUCACCCAUGUCGCCGGGCCCACUCAUACUAAAACGUAGAAGGAGUUUGCC | 18.5 | 18.8 |  |  |
| CGCCGACAUGAGGAUCACCCAUGUCACAUCUGGUCAGGAUAUGGUGUGGUUUGGCUAUUGCCAGAAGGGACCUCAG |  |  | 101 | 102 |
| CGCCUGUAAGGAUAUUAGUAGUAGUCAGAAAAGACUAUUACUGAGAAGGUACAUGAGGAUCACCCAUGUUGGCG | 15.3 | 20.4 |  |  |
| CGCCUGUGAGGAUAUUAGUAGUAGUCAGAAUAGACUAUUACUGAGAAGGUACAUGAGGAUCACCCAUGUUGGCG | 20.9 | 19.1 |  |  |
| CGCGAACAGGUUAACAUGAGGAUCACCCAUGUGGACUCAUGGUAGGAUAUCGGGAAGGAGGAAACCGAGAAGGGCCGGUGAGCC |  |  | 324 | 107 |
| CGCGAACAGUUUAACAUGAGGAUCACCCAUGUGGACUCAUGGUAGGAUAUCGGGAAGGAGGAAACCGAGAAGGGCUGGUGAGCC |  |  | 583 | 419 |
| CGCGCGCGUGUUAGGAUAUAUGUGUGUGGUUAUUUAUAGAAGGGACAUGAGGAUCACCCAUGUGUGUGGGCGCG | 520 | 489 |  |  |
| CGCGUAUGAGGAUAUGCAUAAAAGGGUGCACUGAGUCUGUGACAUGAGGAUCACCCAUGUAGAAGGCGUGCGCA | 26.7 | 73.2 |  |  |
| CGCUACAGCCAGAAGGACAUGAGGAUCACCCAUGUAGGAUAUGGGAGACGCAGUCCAGUGUAGAGAAACUACGCUACUGUAGCG |  |  | 504 | 216 |
| CGCUACAUGAGGAUCACCCAUGUACUUACUUGCACGUGAACGAGAAGGCCACAGCAACACAGCGUGGAGGAUAUCGUGGUGCCU |  |  | 10.8 | 9.35 |
| CGCUACGUUUCGUAGCAGUGUCAUCGAGAAGGCCCUGACAUGAGGAUCACCCAUGUAAAAGUUCAGGAGGAUAUCGAUGAUACA |  |  | 4.83 | 4.95 |
| CGCUAUGACAUAGGAUAUUGGUACAUGAGGAUCACCCAUGUCAACCAUGAAGCUCGAUUUGUUGACAAGAAGGAUGUGGUAGCG |  |  | 6.65 | 7.63 |
| CGCUCAAGAGAGAAGGAUAGAAUCAGAAGGCGUAACAUGAGGAUCACCCAUGUAAAGUAGUGUAACGAGGAUAUGAAAUGAGCG | 11.8 | 13.1 |  |  |
| CGCUCAAUAUAUAAGGAAAGAAUCAGAAGGCGUUACAUGAGGAUCACCCAUGUUUUGUAUAGUAACGAGGAUAUGAUAUGAGCG | 17.9 | 15.3 |  |  |
| CGCUGUCUCGCAGGAUAUGCAUUGGAUUACAAUGCAGAAGGGCGAUUACAUGAGGAUCACCCAUGUGUUGACAGUGAAGAAUAG |  |  | 96.6 | 22.2 |

| Sequence | apparent Kd [1] [nM] | apparent Kd [2] [nM] | apparent Kd [3] [nM] | apparent Kd [4] [nM] |
| --- | --- | --- | --- | --- |
| CGGAAUUGUACAGGAUAUGAGGGUACCUGAGCCUCAGAAGGGUAGACCGACAUGAGGAUCACCCAUGUAUGCGGAUAACGUCCG |  |  | 1180 | 592 |
| CGGACCCGAGGAUAUCGUAAACCCGACAUGAGGAUCACCCAUGUCAUCCUCACGGCGCCACGAGAAGGCGGUGUUA | 24.2 | 75.7 |  |  |
| CGGCAUCAUGUAGGAUAUGCGUGGCGAAGCUAUGCAGAAGGACAUGAGGAUCACCCAUGUCUUAGCUAGCGUACUAGCUUGCCG | 6.24 | 16.6 |  |  |
| CGGCGACAUGAGGAUCACCCAUGUCAAGAGUGGUCAGGAUAUGGUAUGAGAUGAGUAUGGCCAGAAGGGACAUAAG |  |  | 29.1 | 21.2 |
| CGGCGCUGUCGAGAGGAUAUGCGGUGAUGGACAUGAGGAUCACCCAUGUUAGCGAUAGCAUCACGGUAGAAGGCUCUACGGCCUG |  |  | 112 | 15.6 |
| CGGCGCUGUCGAGAGGAUAUGCGGUGAUGGACAUGAGGAUCACCCAUGUUAGCGAUAGCAUUACGGUAGAAGGCUCUACAGCUGC |  |  | 34.7 | 16.3 |
| CGGCGCUGUUGAGAGGAUAUGCGGUGAUGGACAUGAGGAUCACCCAUGUUAGCGAUAGCAUUACGGUAGAAGGCUCUACAGCUGU |  |  | 28.1 | 16.7 |
| CGGCGGAAAGGAUAUGCAUUAAUAUCCAAAUGUGGGCCACGACAUGAGGAUCACCCAUGUAGAAGGUUCAGCCG | 15.3 | 13.9 |  |  |
| CGGCGGGCAGGAUAUACAUGAGGAUCACCCAUGUGUGUCCAUACGCGUGAGUCCUCGUGUAGAAGGGUUUGUUG | 14.9 | 13.4 |  |  |
| CGGGUGGUCCUCCGGGAUUGGACACAGGAUAUCCGCGAGAACAUGAGGAUCACCCAUGUACAUGAGGAGAAGGGUGGACGAAGA |  |  | 56.1 | 11.2 |
| CGGUACUGAGGAUAUACAUGAGGAUCACCCAUGUGUUCUAGCUAGCGUACUGGCUAUUGUAGAAGGCGGUGCUG | 17.5 | 99.8 |  |  |
| CGGUCGAUAUCAGGAUAUCGAUUAAUUACAUGAGGAUCACCCAUGUUGACAUGGAAUAUAACAUGCGAGAAGGGAUUACGAUCG |  |  | 27.6 | 10.7 |
| CGGUCGAUGUAAGGAUAUCGACUGGAUAACAGUCGAGAAGGUACAUGAGGAUCACCCAUGUAAACCUAUAAUAAAUAACGACCG | 11.2 | 14.6 |  |  |
| CGGUCUUGCAACUAUUUGUUUCACAUGAGGAUCACCCAUGUCAGAAGGAGGUGCAUAUAUUAGACCUAGGAUAUGACGUGUAAA | 9.79 | 28.4 |  |  |
| CGGUUGCGAGGAUAUAUGACAUGUUGCGCCGGAACUCCGCCACAUGAGGAUCACCCAUGUAGAAGGCGCAACUU | 14.4 | 15.3 |  |  |
| CGUACACAUGAGGAUCACCCAUGUCAGAGGCGGUCAGGAUAUGGGCGGCAUCCGCUAUAGCCAGAAGGGACUGAUG |  |  | 173 | 73.6 |
| CGUCAUCAAGUGAGGAUAUCGUCAAAUCAAUCAGGCGAGAAGGCACAUGAGGAUCACCCAUGUCGACUCAUCAC | 15.4 | 22.2 |  |  |
| CGUCGAUACCAGAAGGACAUGAGGAUCACCCAUGUAGGAUAUGGGUGACCGGGAUGGCGGACACGCUGCCCGGGCACAUGCGAC |  |  | 10.6 | 7.79 |
| CGUCUGUGAGGAUAUGGUGUCGUUUACAUGAGGAUCACCCAUGUUUCAUGGGACUAGAGACUAGAAGGUACUGACG | 314 | 413 |  |  |
| CGUGCGUAUGUGAGGAUAUGCUGGUCCUUGGAUCGGCAGAAGGCACAUGAGGAUCACCCAUGUGGUGUCGUACA | 312 | 43.2 |  |  |
| CGUGCUAUGUAGAAGGCAGAAAAGAUUCAGAUCUGAGGAUAUACAUGAGGAUCACCCAUGUUAUGCACCAGCACGAGAGUGCAC | 6.69 | 7.03 |  |  |
